Reference: ChEMBL document CHEMBL1144782, “Isoindolo[2,1-a]quinoxaline derivatives, novel potent antitumor agents with dual inhibition of tubulin polymerization and topoisomerase I” (2008)

Assays:
Type in all cases: functional
[1] = test system: NCI-H23; assay: Antitumor activity against human NCI-H23 cells
In short: (§1)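 Run by the NCI in its in vitro disease-oriented screen of about 60 human tumour cell lines. For each line it reports pGI50 (50% net growth inhibition), pTGI (total growth inhibition) and pLC50 (50% net cell death), each as –log molar concentration. Where an effect was not reached within the tested range, the highest tested concentration was used.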

[2] = test system: SK-MEL-2; assay: Antitumor activity against human SKMEL2 cells; in short: as §1
[3] = test system: MCF7; assay: Growth inhibition of human MCF7 cells after 72 hrs by MTT assay; conditions: MCF7, 72 h
In short: (§2)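 Growth inhibition by MTT after 72 h incubation. Resistant sublines: LoVoDoxo and MCF-7 MDR were kept in 0.1 µg/mL doxorubicin; CEMVbl-100 was selected against vinblastine. GI50 given as mean ± SEM of three independent experiments. Resistance index is resistant-line GI50 over parental GI50.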

[4] = test system: NCI-H460; assay: Antitumor activity against human NCI-H460 cells; in short: as §1
[5] = test system: MDA-MB-435; assay: Antitumor activity against human MDA-MB-435 cells; in short: as §1
[6] = test system: PC-3; assay: Antitumor activity against human PC3 cells; in short: as §1
[7] = test system: NCI-H460; assay: Cell viability against human NCI-H460 cells at 10 uM
[8] = test system: SF-268; assay: Cell viability against human SF268 cells at 10 uM
[9] = test system: A549; assay: Antitumor activity against human A549 cells; in short: as §1
[10] = test system: CCRF-CEM; assay: Resistance index, Ratio of GI50 for human vinblastine-resistant CEM cells to GI50 for human CEM cells
[11] = test system: COLO 205; assay: Antitumor activity against human COLO205 cells; in short: as §1
[12] = test system: OVCAR-3; assay: Antitumor activity against human OVCAR-3 cells; in short: as §1
[13] = test system: CCRF-CEM; assay: Antitumor activity against human CCRF-CEM cells; in short: as §1
[14] = test system: OVCAR-8; assay: Antitumor activity against human OVCAR8 cells; in short: as §1
[15] = test system: HOP-92; assay: Antitumor activity against human HOP92 cells; in short: as §1
[16] = test system: CAKI-1; assay: Antitumor activity against human CAKI1 cells; in short: as §1
[17] = test system: A498; assay: Antitumor activity against human A498 cells; in short: as §1
[18] = test system: MCF7; assay: Cell viability against human MCF7 cells at 10 uM
[19] = test system: Malme-3M; assay: Antitumor activity against human MALME3M cells; in short: as §1
[20] = test system: SK-MEL-28; assay: Antitumor activity against human SKMEL28 cells; in short: as §1
[21] = test system: HT-29; assay: Antitumor activity against human HT29 cells; in short: as §1
[22] = test system: RXF 393; assay: Antitumor activity against human RXF393 cells; in short: as §1
[23] = test system: Hs-578T; assay: Antitumor activity against human HS578T cells; in short: as §1
[24] = test system: CCRF-CEM; assay: Growth inhibition of human CEM cells after 72 hrs by MTT assay; in short: as §2
[25] = test system: NCI-H226; assay: Antitumor activity against human NCI-H226 cells; in short: as §1
[26] = test system: TK-10; assay: Antitumor activity against human TK10 cells
In short: (§3)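 NCI 60-cell-line screen. Parameters were GI50 (50% net growth inhibition), TGI and LC50, each reported as –log molar concentration. Where an effect was not reached within the tested range, the highest tested concentration was used in the calculation.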

[27] = test system: MCF7; assay: Resistance index, Ratio of GI50 for human multidrug-resistant MCF7 cells to GI50 for human MCF7 cells; in short: as §2
[28] = test system: HCC 2998; assay: Antitumor activity against human HCC2998 cells; in short: as §1
[29] = Antitumor activity against human NCI-H322 cells; in short: as §1
[30] = test system: SF-295; assay: Antitumor activity against human SF295 cells; in short: as §1
[31] = test system: NCI/ADR-RES; assay: Antitumor activity against human NCI/ADR-RES cells; in short: as §1
[32] = test system: CCRF-CEM; assay: Growth inhibition of human vinblastine-resistant CEM cells after 72 hrs by MTT assay; in short: as §2
[33] = test system: UACC-257; assay: Antitumor activity against human UACC257 cells; in short: as §3
[34] = test system: BT-549; assay: Antitumor activity against human BT549 cells; in short: as §1
[35] = test system: UACC-62; assay: Antitumor activity against human UACC62 cells; in short: as §3
[36] = test system: SW-620; assay: Antitumor activity against human SW620 cells; in short: as §3
[37] = test system: SNB-19; assay: Antitumor activity against human SNB19 cells; in short: as §1
[38] = test system: SN12C; assay: Antitumor activity against human SN12C cells; in short: as §1
[39] = test system: 786-0; assay: Antitumor activity against human 786-0 cells; in short: as §1
[40] = test system: IGROV-1; assay: Antitumor activity against human IGROV1 cells; in short: as §1
[41] = test system: SK-OV-3; assay: Antitumor activity against human SKOV3 cells; in short: as §1
[42] = read-out: Log LC50 (the source's name) (converted)

## O=c1[nH]c2cc(Cl)c(Cl)cc2n2cc3ccccc3c12
[1]
  GI50: 17.4 µM
  LC50 (50% net cell kill): 56.2 µM
[1]; read-out: pTGI (converted)
  TGI: 30.9 µM
[2]
  GI50: 25.1 µM
  LC50: > 100 µM
[2]; read-out: pTGI (converted)
  TGI: 53.7 µM
[3]
  GI50: 3.3 µM
[4]
  GI50: 18.6 µM
[4]; [42]
  CC50: 57.5 µM
[4]; read-out: pTGI (converted)
  TGI: 33.1 µM
[5]
  GI50: 17 µM
  LC50 (50% net cell death): 55 µM
[5]; read-out: pTGI (converted)
  TGI: 30.2 µM
[6]
  GI50: 17.4 µM
  LC50 (50% net cell death): 56.2 µM
[6]; read-out: pTGI (converted)
  TGI: 30.9 µM
[7]
  Activity: 0%
[8]
  Activity: 13%
[9]
  GI50: 19.1 µM
[9]; [42]
  CC50: 63.1 µM
[9]; read-out: pTGI (converted)
  TGI: 34.7 µM
[10]
  RatioGI50: 0.86
[11]
  GI50: 29.5 µM
  LC50: > 100 µM
[11]; read-out: pTGI (converted)
  TGI: 39.8 µM
[12]
  GI50: 18.6 µM
  LC50 (50% net cell death): 57.5 µM
[12]; read-out: pTGI (converted)
  TGI: 32.4 µM
[13]
  GI50: 21.9 µM
  LC50: > 100 µM
[13]; read-out: pTGI (converted)
  TGI: 49 µM
[14]
  GI50: 18.6 µM
  LC50 (50% net cell death): 57.5 µM
[14]; read-out: pTGI (converted)
  TGI: 32.4 µM
[15]
  GI50: 18.2 µM
  LC50: 66.1 µM
[15]; read-out: pTGI (converted)
  TGI: 34.7 µM
[16]
  GI50: 20.4 µM
  LC50: 58.9 µM
[16]; read-out: pTGI (converted)
  TGI: 34.7 µM
[17]
  GI50: 15.8 µM
[17]; [42]
  CC50: 56.2 µM
[17]; read-out: pTGI (converted)
  TGI: 30.2 µM
[18]
  Activity: 10%
[19]
  GI50: 17 µM
[19]; [42]
  CC50: 63.1 µM
[19]; read-out: pTGI (converted)
  TGI: 32.4 µM
[20]
  GI50: 33.1 µM
[20]; [42]
  CC50: > 100 µM
[20]; read-out: pTGI (converted)
  TGI: > 100 µM
[21]
  GI50: 28.8 µM
  LC50: > 100 µM
[21]; read-out: pTGI (converted)
  TGI: > 100 µM
[22]
  GI50: 17.4 µM
[22]; [42]
  CC50: 56.2 µM
[22]; read-out: pTGI (converted)
  TGI: 30.9 µM
[23]
  GI50: 20 µM
[23]; [42]
  CC50: > 100 µM
[23]; read-out: pTGI (converted)
  TGI: 52.5 µM
[24]
  GI50: 2.2 µM
[25]
  GI50: 18.6 µM
  LC50 (50% net cell kill): 69.2 µM
[25]; read-out: pTGI (converted)
  TGI: 35.5 µM
[26]
  GI50: 16.6 µM
[26]; [42]
  CC50: 55 µM
[26]; read-out: pTGI (converted)
  TGI: 30.2 µM
[27]
  RatioGI50: 2.3
[28]
  GI50: 0.813 µM
  LC50: 43.7 µM
[28]; read-out: pTGI (converted)
  TGI: 18.6 µM
[29]
  GI50: 13.5 µM
  LC50 (50% net cell death): 55 µM
[29]; read-out: pTGI (converted)
  TGI: 26.9 µM
[30]
  GI50: 16.2 µM
[30]; [42]
  CC50: 55 µM
[30]; read-out: pTGI (converted)
  TGI: 30.2 µM
[31]
  GI50: 17.8 µM
  LC50: 56.2 µM
[31]; read-out: pTGI (converted)
  TGI: 31.6 µM
[32]
  GI50: 1.9 µM
[33]
  GI50: 20.4 µM
  LC50: > 100 µM
[33]; read-out: pTGI (converted)
  TGI: 49 µM
[34]
  GI50: 26.3 µM
  LC50 (50% net cell kill): > 100 µM
[34]; read-out: pTGI (converted)
  TGI: 57.5 µM
[35]
  GI50: 16.6 µM
  LC50: 55 µM
[35]; read-out: pTGI (converted)
  TGI: 30.2 µM
[36]
  GI50: 15.8 µM
[36]; [42]
  CC50: 53.7 µM
[36]; read-out: pTGI (converted)
  TGI: 29.5 µM
[37]
  GI50: 21.9 µM
[37]; [42]
  CC50: > 100 µM
[37]; read-out: pTGI (converted)
  TGI: 56.2 µM
[38]
  GI50: 15.8 µM
  LC50: 55 µM
[38]; read-out: pTGI (converted)
  TGI: 29.5 µM
[39]
  GI50: 25.1 µM
[39]; [42]
  CC50: 63.1 µM
[39]; read-out: pTGI (converted)
  TGI: 39.8 µM
[40]
  GI50: 17.4 µM
[40]; [42]
  CC50: 56.2 µM
[40]; read-out: pTGI (converted)
  TGI: 30.9 µM
[41]
  GI50: 18.2 µM
  LC50 (50% net cell kill): 61.7 µM
[41]; read-out: pTGI (converted)
  TGI: 33.1 µM
